MC4R barr agon: agonists of human melanocortin 4 receptor (MC4R) beta-arrestin; P32245; U2OS MC4R beta-arrestin complementation, luminescence; percent of melanotan II response, DMSO zero; activation, % at 8.9 µM; hit rate 0.98% among 360,000;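 active means activation above a per-plate cutoff, the mean activation of sample wells on that plate plus 3 SD, cut at about 8% in these data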
MC4R antagonist: antagonists of human melanocortin 4 receptor (MC4R). inhibition, % at 6.5 µM. hit rate 0.48% among 360,000. AID 540295. MC4R-expressing cells, MTII-stimulated cAMP, LANCE TR-FRET;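 active means inhibition above its plate's cutoff, the mean of tested wells on that plate plus 3 SD, cut at about 29% in these data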;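 further: 0% = Melanotan II alone and 100% = Melanotan II plus saturating MCL0020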
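system = U2OS cells with stable human MC4R expression | also added = Melanotan II challenge after compound preincubation | dosing = one concentration, 6.5 µM nominal | incubation = compound 30 min, challenge 1 h, detection 1 h | measured by = TR-FRET with Eu-cAMP and labeled anti-cAMP, 671 nm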
NTR1 ag: agonists of human neurotensin receptor NTR1; hit rate 0.17% among 330,000; activation, % at 20 µM; P30989; NTR1-U2OS beta-arrestin-GFP spot imaging, agonist mode;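 active means activation at or above 40% of the spot to cytoplasm intensity ratio, with at least 20 cells analyzed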;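 further: 0% = DMSO without peptide and 100% = 100 nM NTR1 peptide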
Target sequence (P30989 whole entry, looked up): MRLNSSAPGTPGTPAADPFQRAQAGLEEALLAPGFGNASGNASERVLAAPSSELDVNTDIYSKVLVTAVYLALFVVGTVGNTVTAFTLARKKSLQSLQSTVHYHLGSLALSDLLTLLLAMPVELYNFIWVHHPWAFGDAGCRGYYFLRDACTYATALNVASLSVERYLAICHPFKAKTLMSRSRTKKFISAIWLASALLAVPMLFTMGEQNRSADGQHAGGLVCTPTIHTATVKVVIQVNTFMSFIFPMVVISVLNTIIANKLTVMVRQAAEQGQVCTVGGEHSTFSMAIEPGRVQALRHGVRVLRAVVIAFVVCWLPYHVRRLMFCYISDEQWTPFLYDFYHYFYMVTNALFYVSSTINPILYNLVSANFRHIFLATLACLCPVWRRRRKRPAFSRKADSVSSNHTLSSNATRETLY
AI-2 QS mod: Vibrio harveyi AI-2 quorum sensing modulation; Vibrio harveyi JMH597 AI-2 luminescence/OD600 ratio, 9 h; active compounds read low; strain lacks LuxN and CqsS sensors; 0 = neutral-control median; activity change, % at 7.5 µM; hit rate 0.4% among 300,000; AID 2094; in the data active means activity change below about -75%, passing the limit was not always enough;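 further: luminescence divided by OD600 gain over 9 h not by final OD600 alone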
MC4R barr ag: human MC4R beta-arrestin agonism confirmation; hit rate 31% among 2,400; shares compounds with MC4R barr agon; AID 602192; U2OS MC4R beta-arrestin recruitment, luminescence; scaled DMSO 0%, Melanotan II 100%; activation, % at 8.9 µM;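 active means mean activation across replicates above the hit cutoff set in the earlier primary screen, cut at about 8% in these data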
MOR DOR agonist: OPRM1-OPRD1 heterodimer agonism counter-screen. activation, % at 9.2 µM. AID 602194. shares compounds with MC4R barr agon. U2OS PathHunter beta-arrestin, beta-gal luminescence; percent of deltorphin B response, DMSO zero. hit rate 5.8% among 2,400;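 active means mean activation across replicates exceeds the hit threshold derived in the earlier primary screen, cut at about 18% in these data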;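 further: 100% = deltorphin B at 0.9 µM final and 0% = DMSO alone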
* = called active by the depositor; x = no result given; ! = not confirmed by another sample. Hits are enriched below; roughly 1.8% of the tested compounds scored in any of these assays.

SMILES	MC4R barr agon	MC4R antagonist	NTR1 ag	AI-2 QS mod	MC4R barr ag	MOR DOR agonist
CC(C)[C@@H](C(=O)N1CCCC1)N1C(=O)N2CCc3c([nH]c4ccccc34)[C@@]2(C)C1=O	-3	10	2	7	x	x
CCOC(=O)c1ccc(NC(=O)NCCc2ccccc2OC)cc1	-4	0	1	16	x	x
CC(OC(=O)CSc1ccc([N+](=O)[O-])cc1)C(=O)NCc1ccccc1 (stereo not given)	0	17	0	9	x	x
O=C(OCn1ncc(Cl)c(Cl)c1=O)c1ccc(F)cc1	x	x	-2	-6	x	x
COc1ccc(NC(=O)Cn2nnc(-c3ccccc3N)n2)cc1OC	1	1	-1	9	x	x
O=C(NCc1ccc(C(F)(F)F)cc1)C1CC(c2ccc(C(F)(F)F)cc2)=NO1 (stereo not given)	12*	-7	6	-1	2	7
COc1ccc(NC(=O)COC(=O)c2ccc3c(c2)OCO3)c(OC)c1	14*	14	1	x	-2	4
Cc1cc(C(=O)Nc2sc(C)c(-c3ccc(F)cc3)c2C(N)=O)no1	13*	-7	3	5	0	8
CCOC(=O)c1c(C)[nH]c(C(=O)CSc2ccc(Cl)cc2)c1C	25*	-4	2	9	16*	6
Cc1ccc(C)c(C(=O)OCC(=O)NC(=O)NCc2ccccc2)c1	13*	20	x	x	7	11
CCCCn1c(N)c(N(CC)C(=O)C2=NN(c3ccccc3)C(=O)CC2)c(=O)[nH]c1=O	-3	-1	3	x	x	x
CCN1CCN(Cc2ccc(NC(=O)c3cc(NC(=O)c4cncc(-c5ccc(C#N)cc5)c4)cc(OC)c3)cc2C(F)(F)F)CC1	13*!	3	12	6	20*	13
CC(C)COc1ccc(S(=O)(=O)NNC(=O)c2cc3ccccc3o2)cc1	11*	14	7	14	12*	10
Cc1cccc(NC(=O)c2nc[nH]c2C(=O)NCCCCCNC(=O)OC(C)(C)C)c1	9.7*	6	19	x	-3	9
CCOC(=O)CCNC(=O)Nc1cc2nc(C)n(Cc3cccc(Cl)c3)c2nc1C	-1	4	0	6	x	x
CC(=O)c1c(C)[nH]c(C(=O)CSc2ncnc3sc(-c4ccccc4)cc23)c1C	25*	15	7	16	16*	4
Cc1cccc(C(=O)Nc2ccc(O)c3c(=O)cc(-c4ccccc4Cl)oc23)c1	17*	7	2	17	0	3
CCc1cc(C(=O)Cc2cnn(-c3ccccc3)c2)c(O)cc1O	22*	-7	10	0	8	5
CCOc1ccc(Br)cc1S(=O)(=O)Nc1ccc(NC(=O)c2ccccc2C)cc1	0	3	4	39	x	x
O=C(Nc1cc(C(F)(F)F)ccc1N1CCOCC1)c1cn2ccccc2n1	12*	-1	-2	11	-1	3
COc1ccc(Cl)cc1NC(=O)Cc1c(F)cccc1Cl	15*	1	6	15	-3	2
COc1ccc(-n2cccc2/C=C/[N+](=O)[O-])cc1	1	15	6	27	x	x
CC(C)c1ccc(/C=C(\c2nc3ccccc3[nH]2)S(=O)(=O)c2ccccc2)cc1	4	12	25	13	x	x
COC(=O)c1ccccc1C(=O)c1cccc2ccccc12	-1	5	1	30	x	x
COc1ccc(Br)cc1C(=O)NC(=S)Nc1ccc(Cl)c(C(=O)O)c1	0	7	2	30	x	x
SMILES	MC4R barr agon	MC4R antagonist	NTR1 ag	AI-2 QS mod	MC4R barr ag	MOR DOR agonist
CCCNc1c(NS(=O)(=O)c2ccc(C(C)(C)C)cc2)c(=O)oc2ccccc12	11*	5	3	11	2	6
Cc1ccc(NS(=O)(=O)c2ccc(-n3cccn3)cc2)nc1	-1	7	1	13	x	x
CCOC(=O)c1sc(NC(=O)c2ccc(S(=O)(=O)N3CCCCC3)cc2)nc1-c1ccccc1	-1	-2	4	48	x	x
COCCn1c(=NC(=O)/C=C/c2cccs2)sc2cc(NC(C)=O)ccc21	10*	9	1	20	1	7
O=C(CC(=O)Nc1ccc(Cl)cc1Cl)Nc1ccc(Cl)cc1Cl	11*	6	-1	15	3	3
Nc1c(C(=O)Nc2ccc3c(c2)OCCO3)nnn1Cc1cccc(Br)c1	-2	-10	1	21	x	x
COc1ccc(Cl)cc1NC(=O)CN1C(=O)C(=O)N(C2CCCC2)C1=O	-3	-2	x	x	x	x
COc1ccc2nc(NC(=O)c3ccc(F)cc3)sc2c1	13*	0	1	10	-1	4
Cc1ccc(OCC(=O)Nc2ccc(C)c(F)c2)c([N+](=O)[O-])n1	-4	-6	1	x	x	x
O=C(CCCC(=O)NN=Cc1ccccc1Cl)NN=Cc1ccccc1Cl	0	8	x	x	x	x
COc1ccc(-c2cnc3c(NC(C)=O)cc(-c4cc(F)ccc4OC)cn23)cc1OC	19*	-19	x	x	27*	2
CNc1c(NS(=O)(=O)c2ccc(C(C)(C)C)cc2)c(=O)oc2ccccc12	4	5	-1	13	x	x
COc1ccc2nc(NC(=O)c3ccc(-n4nc(C)cc4C)cc3)sc2c1	20*	-2	9	28	-3	8
Cc1cc(NC(=O)COC(=O)c2oc3c(ccc4ccccc43)c2C)no1	18*	17	2	23	6	6
COc1cccc(NC(=O)C2CC2(c2cccc(OC)c2)c2cccc(OC)c2)c1 (stereo not given)	-1	11	0	6	x	x
O=C(COC(=O)c1c(F)cccc1F)Nc1ccc(N2CCCCC2)cc1	-1	0	0	x	x	x
Cc1cc(C(C)(C)CC(C)(C)C)ccc1OCCOCC[N+](C)(C)Cc1ccccc1	25*	11	20	x	37*	29*
COc1ccc2c(c1)C(C)(Cc1ccc(C(=O)c3ccccc3)cc1)C(=O)N2 (stereo not given)	0	7	x	x	x	x
COc1ccc(Cn2c(C)c(C)c(C#N)c2NC(=O)Nc2cccc(Cl)c2)cc1	21*	-7	-2	39	3	6
COc1ccc(NC(=O)CCNC(=O)C2CCN(S(=O)(=O)c3ccccc3)CC2)cc1OC	-1	6	x	x	x	x
Cc1ccc(S(=O)(=O)N2CCOCC2)cc1C(=O)NC1=NCCS1	-2	9	0	x	x	x
CC(C)NC(=O)Nc1ccc2c(c1)C(=O)N([C@H](C)CO)C[C@@H](C)[C@@H](CN(C)C(=O)NC1CCCCC1)O2	-1	1	0	x	x	x
COc1cccc(/C=C/C(=O)N(C)CC(=O)Nc2ccc(Cl)c(C(F)(F)F)c2)c1	12*	-3	1	20	1	6
CC(C)Oc1cccc(C(=O)NC(=S)Nc2ccc(Cl)c(C(=O)O)c2)c1	-1	19	1	19	x	x
COc1ccc(CNC(=O)CCCCCn2c(SCC#N)nc3cc4c(cc3c2=O)OCO4)cc1	19*	8	4	9	-2	3
CC(C)(C)OC(=O)N[C@@H](Cc1ccccc1)c1nnc(S(=O)(=O)Cc2cccc(F)c2)o1	x	x	10	13	x	x
